Measured values reported in ChEMBL document CHEMBL1126706, “Structure-activity relationship of N-[2-(dimethylamino)-6-[3-(5-methyl-4-phenyl-1H-imidazol-1-yl)propoxy] phenyl]-N'-pentylurea and analogues. Novel potent inhibitors of acyl-CoA:cholesterol O-acyltransferase with antiatherosclerotic activity” (J Med Chem, 1993).

Legend:
[1] = molecular target: T1, Acyl-CoA:cholesterol acyltransferase (Oryctolagus cuniculus, UniProt Q95214); assay: Tested for inhibition against acyl coenzyme A:cholesterol acyltransferase from rabbit aorta homogenate.; format: tissue-based
T1 sequence (Q95214 whole entry): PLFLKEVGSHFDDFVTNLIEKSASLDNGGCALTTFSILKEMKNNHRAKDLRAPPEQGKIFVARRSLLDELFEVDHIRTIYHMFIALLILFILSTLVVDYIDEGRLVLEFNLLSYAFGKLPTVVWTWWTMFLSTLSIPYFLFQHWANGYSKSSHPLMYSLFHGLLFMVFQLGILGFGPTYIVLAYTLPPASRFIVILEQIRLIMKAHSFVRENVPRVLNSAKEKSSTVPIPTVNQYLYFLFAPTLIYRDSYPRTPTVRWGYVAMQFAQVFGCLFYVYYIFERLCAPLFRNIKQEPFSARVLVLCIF

Rattus norvegicus [2] = assay: Tested for cholesterol lowering activity in rats after a dose of 10 mg/kg once a day for 5 days; format: functional
Outline: (§1)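 Male Sprague-Dawley rats, 5 weeks old, fed chow with 1% cholesterol and 0.5% cholic acid while given drug orally once daily as a suspension in 2% Sefuzol. Starved 5 h after last dose, bled from abdominal aorta under ether; serum total cholesterol measured enzymatically. Result as percent of control (n ≥ 4).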

O-acyltransferase = O-acyltransferase (Oryctolagus cuniculus, UniProt G1SFD9); assay: Tested for inhibition against acyl coenzyme A:cholesterol acyltransferase from rabbit intestine microsomes.
Chain of O-acyltransferase (G1SFD9 1-524): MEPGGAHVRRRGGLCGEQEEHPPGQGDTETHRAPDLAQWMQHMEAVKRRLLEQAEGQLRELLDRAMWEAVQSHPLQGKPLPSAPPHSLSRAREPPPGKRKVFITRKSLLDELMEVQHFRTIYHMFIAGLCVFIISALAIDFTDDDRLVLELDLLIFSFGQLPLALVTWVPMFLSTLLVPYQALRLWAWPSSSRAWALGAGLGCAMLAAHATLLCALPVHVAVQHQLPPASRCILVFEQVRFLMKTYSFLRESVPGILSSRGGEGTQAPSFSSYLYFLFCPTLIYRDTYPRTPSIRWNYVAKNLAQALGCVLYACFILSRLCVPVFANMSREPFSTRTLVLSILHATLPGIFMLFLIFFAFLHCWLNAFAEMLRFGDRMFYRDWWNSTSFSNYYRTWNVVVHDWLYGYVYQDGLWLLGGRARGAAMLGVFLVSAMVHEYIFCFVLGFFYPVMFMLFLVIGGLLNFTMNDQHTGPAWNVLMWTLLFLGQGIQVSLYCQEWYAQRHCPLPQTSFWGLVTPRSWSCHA
Outline: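 Intestinal mucosa microsomes from NZW rabbit (10000g then 105000g pellet, buffered sucrose pH 7.4). Endogenous cholesterol plus 40 μM [1-14C]oleoyl-CoA in K2HPO4 buffer pH 7.4 with 2.4 mg/mL BSA; compound preincubated 3 min at 37 °C, enzyme (8 mg protein/mL) added, 2 min reaction, chloroform/methanol 2:1 stop. IC50 from triplicate tubes per concentration.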

Rattus norvegicus [3] = assay: Tested for cholesterol lowering activity in rats after a dose of 50 mg/kg once a day for 2 days; format: functional; outline: as §1
Rattus norvegicus [4] = assay: Tested for cholesterol lowering activity in rats after a dose of 30 mg/kg once a day for 5 days; format: functional; conditions: dose 10 mg/kg; in the assay text read “10 mg/kg” for “30 mg/kg”; outline: as §1
Oryctolagus cuniculus [5] = assay: Tested for the plasma total cholesterol level in rabbit after administration of 0.2% (w/w) of drug for first 4 days; format: functional, organism-based
Outline: (§2)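 Male NZW rabbits (2.5-3.0 kg) were fed chow with 0.5% cholesterol and 0.5% olive oil, 100 g/day, for 8 weeks, then randomized by plasma cholesterol. Drug was mixed into the diet for 4 weeks, either 0.2% (w/w) for 4 days then 0.1%, or 0.1% throughout. Plasma total cholesterol was measured enzymatically in EDTA ear-vein blood. Mean ± SEM; Student's t test vs control.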

Oryctolagus cuniculus [6] = species: Oryctolagus cuniculus; assay: Tested for the atheromatous lesion development in rabbit; format: functional
Outline: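 Male NZW rabbits (2.5-3.0 kg) fed 100 g/day chow with 0.5% cholesterol and 0.5% olive oil for 8 weeks, randomized by plasma cholesterol, then 4 weeks with drug mixed in diet (0.2% then 0.1% w/w, or 0.1% w/w). Thoracic aorta halved: one half formalin-fixed, Sudan IV-stained, stained area measured by image analysis; other half cholesterol content by TLC-FID. Mean ± SEM, 7-12 per group, Student's t test.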

Rattus norvegicus [7] = species: Rattus norvegicus; assay: Tested for hypocholesterolemic activity required to decrease serum total cholesterol; format: functional
Outline: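 Male Sprague-Dawley rats (5 weeks) on 1% cholesterol/0.5% cholic acid chow; drug in 2% Sefuzol given orally once daily for 5 days. Serum total cholesterol measured enzymatically after 5 h fast. ED30 (mg/kg dose lowering serum cholesterol to 30% of control) read from dose-response curve of at least 3 doses, n = 4 or 5.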

Oryctolagus cuniculus [8] = assay: Tested for the plasma total cholesterol level in rabbit after administration of 0.1% (w/w) of drug for first 4 days; format: functional, organism-based; outline: as §2

SMILES | IC50 [1] | IC50 (O-acyltransferase) | Cholesterol reduction (Rattus norvegicus [2]) | other results
CN(C)c1cccc(OCCCn2cnc(-c3ccccc3)c2)c1NC(=O)NC1CCCCC1 | 1070 nM | 73 nM |  | Cholesterol reduction (Rattus norvegicus [3]): -42%
CCCCCNC(=O)Nc1cc(OCCCn2cnc(-c3ccccc3)c2C)ccc1N(C)C | 410 nM | 410 nM |  | 
CCCCCNC(=O)Nc1c(OCCCn2ccnc2-c2ccccc2)cccc1N(C)C | 480 nM | 380 nM |  | Cholesterol reduction (Rattus norvegicus [4]): -12%
CCCCCNC(=O)Nc1c(CCCCn2cnc(-c3ccccc3)c2C)cccc1N(C)C | 140 nM | 170 nM | -37% | 
CCCCCNC(=O)Nc1c(OCCCn2cnc3ccccc32)cccc1N(C)C | 620 nM | 180 nM | -12% | 
CCCCCNC(=O)Nc1c(OCCCn2ncc(-c3ccccc3)n2)cccc1N(C)C | 180 nM | 32 nM | -32% | 
CCCCCNC(=O)N(C)c1c(OCCCn2cnc(-c3ccccc3)c2)cccc1N(C)C | 400 nM | 930 nM |  | 
CCCCCNC(=O)Nc1c(OCCCn2cc(-c3ccc(OC)cc3)nc2C)cccc1N(C)C | 730 nM | 160 nM | -15% | 
CCCCCCNC(=O)Nc1c(OCCCn2cnc(-c3ccccc3)c2)cccc1N(C)C | 50 nM | 60 nM |  | Plasma total cholesterol (Oryctolagus cuniculus [5]): 924 mg/dL; Surface involvement (Oryctolagus cuniculus [6]): 30.6%; ED30 (Rattus norvegicus [7]): 1.3 mg/kg; Cholesterol reduction (Rattus norvegicus [3]): -57%
CCCCCNC(=O)Nc1c(SCCCn2cnc(-c3ccccc3)c2C)cccc1N(C)C | 58 nM | 56 nM |  | 
CCCCCNC(=O)Nc1c(OCCCn2cnc(-c3ccccc3)c2)cccc1N(C)C | 160 nM | 31 nM |  | Plasma total cholesterol (Oryctolagus cuniculus [5]): 830 mg/dL; Surface involvement (Oryctolagus cuniculus [6]): 22.8%; ED30 (Rattus norvegicus [7]): 14 mg/kg; Cholesterol reduction (Rattus norvegicus [3]): -51%
CCCCCNC(=O)Nc1c(OCCCn2cnc(-c3ccccc3)c2C)cccc1N(C)C | 110 nM |  | -49% | Plasma total cholesterol (Oryctolagus cuniculus [8]): 800 mg/dL; Surface involvement (Oryctolagus cuniculus [6]): 21%; ED30 (Rattus norvegicus [7]): 4.5 mg/kg
CCCCCNC(=O)Nc1c(OCCCn2cnc(-c3ccccc3)c2C)ncnc1N(C)C | 11000 nM | 5500 nM |  | 
CCCCCNC(=O)Nc1c(OCCCNCCc2ccccc2)cccc1N(C)C | 3440 nM | 960 nM | -18% | 
CCCCNC(=O)Nc1c(OCCCn2cnc(-c3ccccc3)c2)cccc1N(C)C | 810 nM | 140 nM |  | Plasma total cholesterol (Oryctolagus cuniculus [5]): 1190 mg/dL; Surface involvement (Oryctolagus cuniculus [6]): 23.5%; ED30 (Rattus norvegicus [7]): 75 mg/kg; Cholesterol reduction (Rattus norvegicus [3]): -37%
CCCCCNC(=O)Nc1c(OCCCn2nnc(-c3ccccc3)n2)cccc1N(C)C | 230 nM | 23 nM | -48% | 
CCCCCNC(=O)Nc1c(OCCn2cnc(-c3ccccc3)c2)cccc1N(C)C | 1400 nM | 170 nM |  | 
CCCCCNC(=O)Nc1c(N(C)C)ccc(C)c1OCCCn1cnc(-c2ccccc2)c1 | 250 nM | 410 nM |  | 

Further lines, with some results ahead:

IC50 [1] | IC50 (O-acyltransferase) | SMILES | Cholesterol reduction (Rattus norvegicus [2]) | other results
180 nM |  | CCCCCNC(=O)Nc1c(OCCCN2CCN(c3ccccc3)CC2)cccc1N(C)C | -44% | 
430 nM | 54 nM | CCCCCNC(=O)Nc1c(OCCCn2cnc(-c3ccc(CCCC)cc3)c2)cccc1N(C)C | -46% | 
1330 nM | 59 nM | CCCCCNC(=O)Nc1c(OCCCn2cnc(-c3ccc(OC)cc3)c2)cccc1N(C)C | -36% | 
780 nM | 160 nM | CCCCCNC(=O)Nc1c(OCCCCn2cnc(-c3ccccc3)c2)cccc1N(C)C |  | 
3530 nM | 240 nM | CN(C)c1cccc(OCCCn2cnc(-c3ccccc3)c2)c1NC(=O)NC1CCCC1 |  | Cholesterol reduction (Rattus norvegicus [3]): -24%
1550 nM | 65 nM | CCCCCNC(=O)Nc1c(OCCCn2cnc(-c3cccc4ccccc34)c2)cccc1N(C)C | -30% | 
3200 nM | 5800 nM | CCCCCNC(=O)Nc1cccc(OCCCn2cnc(-c3ccccc3)c2C)c1N(C)C |  | 
210 nM | 85 nM | CCCCCNC(=O)Nc1c(OCCCn2cnc(C)c2-c2ccccc2)cccc1N(C)C | -46% | 
990 nM | 130 nM | CN(C)c1cccc(OCCCn2cnc(-c3ccccc3)c2)c1NC(=O)NC(C)(C)C |  | Cholesterol reduction (Rattus norvegicus [3]): -12%
> 10000 nM | 870 nM | CCNC(=O)Nc1c(OCCCn2cnc(-c3ccccc3)c2)cccc1N(C)C |  | Cholesterol reduction (Rattus norvegicus [3]): 2%
100 nM | 200 nM | CCCCCC(=O)Nc1c(OCCCn2cnc(-c3ccccc3)c2)cccc1N(C)C |  | Cholesterol reduction (Rattus norvegicus [3]): 3%
7230 nM | 660 nM | CCCNC(=O)Nc1c(OCCCn2cnc(-c3ccccc3)c2)cccc1N(C)C |  | 
1300 nM | 2400 nM | CCCCCNC(=O)Nc1c(OCCCn2cnc(-c3ccc(OC)cc3)c2)c(Br)cc(Br)c1N(C)C |  | 
280 nM | 550 nM | CCCCCN(C)C(=O)Nc1c(OCCCn2cnc(-c3ccccc3)c2)cccc1N(C)C |  | 
290 nM | 770 nM | CCCCCNC(=O)Nc1c(OCCCn2nc3ccccc3n2)cccc1N(C)C | -3.4% | 
1500 nM | 2400 nM | CCCCCNC(=O)Nc1ccc(OCCCn2cnc(-c3ccccc3)c2C)cc1N(C)C |  | 
2200 nM | 470 nM | CCCCCNC(=O)Nc1c(NCCCn2cnc(-c3ccccc3)c2C)cccc1N(C)C |  | 
3300 nM | 11000 nM | CCCCCCNc1c(OCCCn2cnc(-c3ccccc3)c2)cccc1N(C)C |  | 
470 nM | 340 nM | CCCCCNC(=O)Nc1c(OCCCN2CCC(c3ccccc3)CC2)cccc1N(C)C | -27% | 
